Bioassay records: PubChem, several laboratories
Only some compounds are listed: those with a hit (about 1.7% of all), similar ones and a draw of the others.
HNF4A DNA FP: change in binding of human HNF4 alpha to DNA; AID 1224865; activity change, % at 10 µM; HNF4a-FITC DNA binding, fluorescence polarization, 1 h; 360,000 tested, 0.3% active; P41235; in the data active means activity change above about 30%, passing the limit was not always enough
TPT1 inhibitor: C. albicans TPT1 enzyme inhibition; inhibition, % at 5 µM; 300,000 tested, 0.81% active; recombinant caTPT1, FP RNA substrate dephosphorylation; AID 1962;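 active means inhibition above the mean of all tested compounds plus 3 SD, set per screening campaign, cut at about 24% in these data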;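 further: plate controls were DMSO alone for no effect and ferristatin control at 100 nM for full effect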
NR1D1 modulator: modulators of human Rev-erb alpha DNA binding; 370,000 tested, 0.79% active; P20393; activity, % at 10 µM; Rev-erbα–FITC-DNA binding, fluorescence polarization, 90 min; AID 1259318;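 active means activity above about 14%, limit read from the data; passing the limit was not always enough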;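 further: 0% = DMSO wells with 35 nM protein and 100% = DMSO wells with 750 nM protein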
CSN inh: blocks human CSN-mediated cullin deneddylation; Q92905; Purified CSN, SCF-Nedd8-OG deneddylation, fluorescence polarization; inhibition, % at 12.5 µM; 360,000 tested, 0.38% active; AID 651999;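 active means pattern-corrected inhibition above about 35%, with an unprinted fluorescence ratio check between 0.5 and 1.5, limit read from the data, passing the limit was not always enough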;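 further: 0% = enzyme with substrate and 100% = substrate without enzyme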
Target sequence (Q92905 whole entry, looked up, one chain of several): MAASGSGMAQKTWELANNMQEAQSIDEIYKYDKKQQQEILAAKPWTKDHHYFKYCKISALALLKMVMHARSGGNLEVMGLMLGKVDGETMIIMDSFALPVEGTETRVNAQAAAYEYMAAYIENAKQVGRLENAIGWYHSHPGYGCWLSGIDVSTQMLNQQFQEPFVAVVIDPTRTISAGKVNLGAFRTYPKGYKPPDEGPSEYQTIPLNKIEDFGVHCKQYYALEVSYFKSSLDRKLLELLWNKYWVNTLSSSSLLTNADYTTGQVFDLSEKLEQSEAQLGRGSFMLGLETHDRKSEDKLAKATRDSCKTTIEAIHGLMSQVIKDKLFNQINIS
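test system = HEK293T-derived human Csn5 enzyme | amount = 0.24 nM Csn5 enzyme, final concentration | medium = Tris/NaCl/DTT buffer, pH 7.5 | schedule = 90 min reaction at room temperature | signal = FP | evaluation = inhibition of Csn5 cleavage, % | compound dosing = single dose of 12.5 µM compound with 0.25% DMSO | probe or stimulus = 10 nM SCFSkp2-Nedd8OG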
Rev-erbA confirm: Rev-erb alpha (human) modulation, hit confirmation; shares compounds with NR1D1 modulator; AID 1259319; 3,000 tested, 61% active; activation, % at 25 µM; Rev-erb alpha FITC-DNA binding, fluorescence polarization, 90 min;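 active means activation at or above a set limit, or at least 3 SD above the negative control mean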;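 further: 0% = 35 nM protein with DMSO and 100% = 750 nM protein high control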
RORg DNA counter: counter-screen for Rev-erb alpha modulators: RORgamma DNA binding. IC50, µM. shares compounds with NR1D1 modulator. AID 1259320. purified RORgamma protein-FITC-DNA binding, fluorescence polarization. 910 tested, 8% active;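 active means Compounds whose fitted half-maximal concentration for disrupting protein-DNA binding is below 10 micromolar; the record names Rev-erb in its text, so the target is in doubt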
Numbers without * were called inactive; i = inactive; nt = no result shown; + = active, no number.

SMILES | HNF4A DNA FP | TPT1 inhibitor | NR1D1 modulator | CSN inh | Rev-erbA confirm | others
COc1ccc(N2C(=O)c3cccc4c(N(C)CCO)ccc(c34)C2=O)cc1 | -35.1 | nt | 41.6* | -10.4 | 36.5* | RORg DNA counter=>40
COC(=O)CSc1nc2cc3c(cc2cc1C#N)OCO3 | 3.8 | -4.4 | 58.5* | 4.8 | 23.2*
O=S1(=O)c2ccc(N3CCSCC3)cc2Oc2ccccc2CN1Cc1cn(Cc2ccc(F)cc2)nn1 | nt | nt | 20.4* | nt | 18.8*
CCOc1ccc(C(=O)Nc2ccc(C(F)(F)F)n(C)c2=O)cc1 | -1.1 | -4.4 | 35.1* | 6.9 | 7.5
COC(=O)c1sc2nc(-c3ccccc3)c3c(c2c1N)CCCC3 | 0.9 | 0.0 | 68.6* | 0.7 | 39.1* | RORg DNA counter=>40
COC(=O)c1c(NC2=NS(=O)(=O)c3ccccc32)sc2c1CCC(C(C)(C)C)C2 (centres undefined) | 4.4 | nt | 29.5* | 3.4 | 18.7*
COc1cc(OC)c(N(C)S(=O)(=O)c2cccc(C(=O)OCc3c(C)noc3C)c2)cc1Cl | 1.0 | -2.5 | 23.2* | 0.7 | 37.1* | RORg DNA counter=i
COCCN1Cc2cc(C(=O)OC)c3c(c2C1=O)c1ccccc1n3S(=O)(=O)c1ccc(OC)cc1 | nt | nt | -4.0 | nt | nt
COCc1cc(C)nc(Nc2ccc(C)c(C)c2)c1C#N | 1.1 | 2.5 | 24.9* | 1.4 | 11.4
Cc1ccc2nc(N3CCN(S(=O)(=O)c4ccc(C)c(Cl)c4)CC3)c(C#N)cc2c1 | 1.2 | 0.6 | 189.4* | 4.3 | 144.9* | RORg DNA counter=i
COC(=O)c1ccc2nc(C3CCCCC3)c(Cc3ccccc3OC)n2c1 | nt | nt | 9.9 | nt | nt
COc1ccc(NC(=O)c2cc(-c3cc(OC)c(OC)c(OC)c3)nc3ccccc23)cc1OC | 0.7 | -0.6 | -0.6 | -4.0 | nt
CCCCN1C[C@@H](COCc2ccccc2)Oc2cccc(F)c2S1(=O)=O | nt | nt | 17.3* | nt | 0.5
CCc1ccc(Nc2n[n+](-c3ccccc3)c(-c3ccc(OCc4ccccc4)cc3)s2)cc1 | -4.8 | -0.8 | 16.3* | 7.0 | 5.2
COc1ccc(-c2cc(C(=O)NN=Cc3ccccc3[N+](=O)[O-])[nH]n2)cc1 | nt | nt | 2.5 | nt | nt
CCCCn1c(SC(C)C(N)=O)nc2cc(C(=O)OC)ccc2c1=O (centres undefined) | -0.7 | -0.4 | -5.0 | -0.7 | nt
Brc1ccc(N2O[C@H]3C=C[C@@H]2C3)nc1 | nt | nt | -1.2 | nt | nt
Cc1ccc2nc(NCCc3ccc(Cl)cc3)c3nncn3c2c1 | 3.8 | -2.0 | 28.0* | -1.1 | 8.4
CCCn1c(=O)[nH]c(=O)c2c(C(=O)OCC)cc(-c3cccs3)nc21 | 5.3 | -3.7 | 29.5* | 14.3 | 26.7*
COc1ccc(/C=C/C(=O)OCC(=O)NC2CCCCC2C)c(OC)c1 (centres undefined) | 2.6 | nt | -1.8 | -0.2 | nt
CC(C)CSc1nnc2c3ccccc3n(C)c2n1 | 2.4 | -2.7 | 19.8* | -1.9 | 14.7
CCCCCC(C)N (centres undefined) | nt | nt | -1.7 | nt | nt
CCOC(=O)C1CSCCS(=O)(=O)N1Cc1ccc(F)cc1 (centres undefined) | nt | nt | 0.7 | nt | nt
Cc1nc(SCc2nc3ccc(F)cc3[nH]2)c2oc3ccccc3c2n1 | 1.7 | nt | -3.5 | 6.6 | nt
Cc1nn(CCC(=O)NNC(=O)NCc2ccccc2)c(C)c1[N+](=O)[O-] | nt | nt | 5.2 | nt | nt
SMILES | HNF4A DNA FP | TPT1 inhibitor | NR1D1 modulator | CSN inh | Rev-erbA confirm | others
CC(C)OC(=O)CC(=O)CSc1nc(-c2ccc(F)cc2)cc(-c2ccccc2)c1C#N | 0.8 | 0.7 | 35.9* | 3.2 | 26.4*
CS(=O)(=O)c1ccc(Cl)c(NC(=O)CSc2nnc(C3CC3)n2C2CC2)c1 | -1.4 | nt | 16.9* | 1.9 | -0.1
COc1cc(C(=O)NCc2ccc(-c3nc4ccccc4s3)cc2)cc(OC)c1OC | 0.5 | 1.3 | 38.3* | -14.7 | 32.5* | RORg DNA counter=i
CC(=O)NC(CC(=O)Nc1ccc(S(=O)(=O)NC2=NCCCCC2)cc1)c1ccccc1 (centres undefined) | 4.2 | nt | -3.4 | -2.5 | nt
COC(=O)C1=C(C)N(C)C(=NCC2CC2)NC1c1ccccc1 (centres undefined) | nt | nt | -0.7 | nt | nt
COc1ccccc1Oc1ccc2c(c1)C(=O)N(c1ccc(Br)c3cccnc13)C2=O | 4.4 | 2.1 | 38.7* | 2.2 | 22.2*
CCC(=O)c1ccc(OCc2ccc(C(=O)c3ccccc3)cc2)cc1 | -1.6 | -1.6 | 69.9* | 1.0 | 149.2* | RORg DNA counter=>40
CCCCOc1ccc(N(CC(=O)NC2CCCCC2)C(=O)c2snc(C(N)=O)c2N)cc1 | -1.0 | -1.7 | 63.7* | -5.5 | 40.5* | RORg DNA counter=i
CC(=O)c1ccc(N2CCN(C(=S)Nc3cccc(F)c3)CC2)cc1 | -0.1 | 0.0 | 28.9* | 2.0 | 18.1*
CCCOc1ccc(F)cc1-c1cc(C(=O)Nc2ccccc2)[nH]n1 | 3.2 | nt | 21.2* | -2.4 | -6.6
COC(=O)c1cc2c(c3c4cc(F)ccc4n(S(=O)(=O)c4cccc(C)c4)c13)C(=O)N(c1ccc(OC)cc1)C2 | nt | nt | 6.6 | nt | nt
O=C1ON=C(c2ccccc2)/C1=C/c1ccc(O)cc1 | -3.2 | 0.1 | -3.3 | 1.2 | nt
COc1ccc(NC(=O)c2ccc(C(=O)c3cc(OC)ccc3OC)cc2)cc1 | -0.9 | -2.8 | 46.0* | 2.2 | 33.5* | RORg DNA counter=>40
O=C(Cn1nnc(-c2ccccc2NC(=O)c2ccccc2F)n1)NC1CCCC1 | -0.3 | 12.1 | 22.6* | -15.7 | 26.5*
CCOC(=O)Nc1ccc2c(COC(=O)CN(C)S(=O)(=O)c3ccc(C)cc3)cc(=O)oc2c1 | -2.2 | 3.1 | 46.0* | 4.4 | 14.0
O=C(c1cccs1)N1C(=O)c2cccc3cccc1c23 | 4.0 | -1.8 | 51.0* | 1.1 | 42.5* | RORg DNA counter=>40
C=CCSc1nc(N)c(C#N)c(-c2ccc(C)cc2)c1C#N | 0.2 | -2.4 | 16.7 | 0.5 | nt
O=C(NCC1CCCO1)c1cnn2c(C(F)F)cc(C3CC3)nc12 (centres undefined) | 7.0 | nt | 11.5 | -1.6 | nt
c1ccc(-c2nn3c(-c4ccccc4)nnc3s2)cc1 | 2.3 | 1.8 | 15.3 | -0.2 | nt
CC(NC(=O)C(NC(=O)OCc1ccccc1)C(C)O)C(=O)OCc1ccccc1 (centres undefined) | nt | nt | -12.7 | nt | nt
CCC(=O)Nc1ccc(Cl)cc1C(=O)c1ccc[nH]1 | nt | nt | 2.7 | nt | nt
CCCn1c(SCN2C(=O)c3ccccc3C2=O)nc2cc(Cl)ccc2c1=O | -3.5 | -1.3 | 39.3* | 1.2 | -39.8
COC(=O)[C@]12C[C@H](CC(=O)NCc3ccccc3)C(=O)N(Cc3ccccc3)C1=C[C@H](C(C)(C)C)O[C@@H]2C | nt | nt | -9.8 | nt | nt
COc1ccc(N2C(=O)c3cccc4cc(Br)cc(c34)C2=O)cc1 | 7.5 | 2.4 | 4.7 | 0.7 | nt
C=CCn1c(SCC(=O)Nc2ccccc2OCC)nnc1-c1ccc(C(C)(C)C)cc1 | nt | nt | -11.3 | nt | nt
COC[C@@H](O)[C@H]1OCc2cc(OC)ccc2[C@@H]1/C=C/c1ccccc1 | nt | nt | -4.1 | nt | nt
